Measured values as given in ChEMBL document CHEMBL1914360, “Synthesis and anticancer activity of 5'-chloromethylphosphonates of 3'-azido-3'-deoxythymidine (AZT)” (Bioorg Med Chem, 2011).
Values after ≈ are worked out from the molar mass of the structure shown.

Columns and labels:
[1] = tested on: MCF7; assay: Cytotoxicity against human MCF7 cells assessed as cell survival after 72 hrs by sulforhodamine B colorimetric assay; type: functional, cell-based; settings: MCF7, 72 h
Procedure, shortened: (§1)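 SRB protein-stain assay: KB cells grown in RPMI 1640 and MCF-7 in DMEM, each with 10% FBS, 1% L-glutamine and 1% penicillin/streptomycin, at 37 °C. About 10,000 cells per well were left 24 h, then exposed 72 h to six concentrations ([…]), with DMSO ≤0.1%. Cells were TCA-fixed 1 h at 4 °C and stained 30 min at RT. OD was read at 490 nm, survival taken as % of untreated control, and each experiment run three times.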

[2] = tested on: KB; assay: Cytotoxicity against human KB cells assessed as cell survival after 72 hrs by sulforhodamine B colorimetric assay; type: functional, cell-based; procedure, shortened: as §1
[3] = tested on: Caco-2; assay: Cytotoxicity against human Caco2 cells at 100 uM; type: cell-based; settings: caco-2, 100 µM
Procedure, shortened: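 Caco-2 monolayers were exposed for 2 h to compound at 100 µM in transport medium (HBSS with 10 mM HEPES, pH 7.4). This served as a pre-check before transport studies. Monolayer integrity was checked by TEER before and after the experiments.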

[4] = Apparent permeability from basolateral to apical side of the human Caco2 cells at 100 uM after 30 mins by HPLC method; type: ADME, cell-based; settings: Caco-2
Procedure, shortened: (§2)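 Caco-2 monolayers grown on polycarbonate membranes (0.4 µm pores) and used 21 days post-seeding; only monolayers with TEER above 800 Ω·cm² were used. Cells washed and pre-incubated 30 min at 37 °C. Compound at 100 µM in HBSS with 10 mM HEPES, pH 7.4, added to the donor side; shaken at 37 °C. Acceptor sampled every 15 min and analysed by HPLC. Papp reported as mean ± SD, n = 3.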

[5] = Apparent permeability from apical to basolateral side of the human Caco2 cells at 100 uM after 30 mins by HPLC method; type: ADME, cell-based; settings: Caco-2; procedure, shortened: as §2
[6] = Oral bioavailability in human; type: ADME, organism-based; settings: in vivo

CCNP(=O)(CCl)OC[C@H]1O[C@@H](n2cc(C)c(=O)[nH]c2=O)C[C@@H]1N=[N+]=[N-] (some centres not stated)
IC50 [1]: > 100 µg/mL
IC50 [2]: > 100 µg/mL

Nc1ccn([C@@H]2O[C@H](CO)[C@@H](O)[C@@H]2O)c(=O)n1 [CYTARABINE]
IC50 [1]: 0.93 µg/mL (≈ 3.82 µM)
IC50 [2]: 0.99 µg/mL (≈ 4.07 µM)

CCCCNP(=O)(CCl)OC[C@H]1O[C@@H](n2cc(C)c(=O)[nH]c2=O)C[C@@H]1N=[N+]=[N-] (some centres not stated)
IC50 [1]: 82 µg/mL (≈ 189 µM)
IC50 [2]: 77 µg/mL (≈ 177 µM)

C=CCNP(=O)(CCl)OC[C@H]1O[C@@H](n2cc(C)c(=O)[nH]c2=O)C[C@@H]1N=[N+]=[N-] (some centres not stated)
IC50 [1]: 34 µg/mL (≈ 81.2 µM)
IC50 [2]: 47 µg/mL (≈ 112 µM)

Cc1cn([C@H]2C[C@H](N=[N+]=[N-])[C@@H](COP(=O)(CCl)NC(C)C)O2)c(=O)[nH]c1=O (some centres not stated)
Activity [3]: Non-toxic
IC50 [1]: 12.8 µg/mL (≈ 30.4 µM)
Papp B→A at 0.5 h, 100 µM [4]: 18 ×10⁻⁶ cm/s
Papp A→B at 0.5 h, 100 µM [5]: 3.36 ×10⁻⁶ cm/s
IC50 [2]: 12.1 µg/mL (≈ 28.8 µM)

Cc1cn([C@H]2C[C@H](N=[N+]=[N-])[C@@H](COP(=O)(CCl)NCCc3ccccc3)O2)c(=O)[nH]c1=O (some centres not stated)
IC50 [1]: > 100 µg/mL
IC50 [2]: > 100 µg/mL

Cc1cn([C@H]2C[C@H](N=[N+]=[N-])[C@@H](COP(=O)(CCl)N(C)C)O2)c(=O)[nH]c1=O (some centres not stated)
IC50 [1]: 22.8 µg/mL (≈ 56.1 µM)
IC50 [2]: 65 µg/mL (≈ 160 µM)

CCCNP(=O)(CCl)OC[C@H]1O[C@@H](n2cc(C)c(=O)[nH]c2=O)C[C@@H]1N=[N+]=[N-] (some centres not stated)
Activity [3]: Non-toxic
IC50 [1]: 3.7 µg/mL (≈ 8.79 µM)
Papp B→A at 0.5 h, 100 µM [4]: 16.1 ×10⁻⁶ cm/s
Papp A→B at 0.5 h, 100 µM [5]: 3.22 ×10⁻⁶ cm/s
IC50 [2]: 5.8 µg/mL (≈ 13.8 µM)

Cc1cn([C@H]2C[C@H](N=[N+]=[N-])[C@@H](CO)O2)c(=O)[nH]c1=O [ZIDOVUDINE]
IC50 [1]: 2.6 µg/mL (≈ 9.73 µM)
bioavailability [6]: 63%
Papp A→B at 0.5 h, 100 µM [5]: 2.85 ×10⁻⁶ cm/s
IC50 [2]: 3.12 µg/mL (≈ 11.7 µM)

CNP(=O)(CCl)OC[C@H]1O[C@@H](n2cc(C)c(=O)[nH]c2=O)C[C@@H]1N=[N+]=[N-] (some centres not stated)
IC50 [1]: 63.2 µg/mL (≈ 161 µM)
IC50 [2]: 52 µg/mL (≈ 132 µM)

Cc1cn([C@H]2C[C@H](N=[N+]=[N-])[C@@H](COP(=O)(CCl)NCCc3c[nH]c4ccccc34)O2)c(=O)[nH]c1=O (some centres not stated)
IC50 [1]: > 100 µg/mL
IC50 [2]: 80 µg/mL (≈ 153 µM)

CCN(CC)P(=O)(CCl)OC[C@H]1O[C@@H](n2cc(C)c(=O)[nH]c2=O)C[C@@H]1N=[N+]=[N-] (some centres not stated)
IC50 [1]: 67 µg/mL (≈ 154 µM)
IC50 [2]: 85 µg/mL (≈ 195 µM)
